According to the EternaBench riboswitch data:

Tested on: MS2 coat protein
Assay: apparent Kd, MS2 coat protein; higher = weaker binding; RNA-MaP array; FMN 200 µM where present
In short: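 On Illumina sequencing-chip clusters, designs were transcribed by stalled E. coli RNA polymerase and titrated with SNAP-549-labelled MS2 coat protein (0.7 or 1.5 nM, doubling to 3 µM), without and then with constant ligand, in 100 mM Tris-HCl pH 7.5, 80 mM KCl, 4 mM MgCl2, BSA, DTT, yeast tRNA and Tween-20. Apparent Kd is the median of filtered per-cluster curve fits to green signal normalised to red-channel RNA signal and control-cluster median Fmax.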

[1] = designed as: OFF switch for flavin mononucleotide, no ligand
[2] = ligand present: flavin mononucleotide, designed as: OFF switch for flavin mononucleotide
[3] = designed as: ON switch for flavin mononucleotide, no ligand
[4] = ligand present: flavin mononucleotide, designed as: ON switch for flavin mononucleotide

Sequence	apparent Kd [1]	apparent Kd [2]	apparent Kd [3]	apparent Kd [4]
UUAUUUUUACAGAAGGUUUAAUAAUAUAUAUGAGAAGGAUAUGUAACAUGAGGAUCACCCAUGUUUCACCUAUAUGAGGAUCAU	7.26 nM	6.11 nM		
AAAAAACAAGGAUAUACGCAGGAGGGUUGUCUUAAUUUUUGACAUGAGGAUCACCCAUGUAGAAGGUGUUAAAA	237 nM	507 nM		
GAUUACAAGUAAGGAUAUGUAUAUGAAACAUAUACAGAAGGUACAUGAGGAUCACCCAUGUUCUUGCAGCGCGAAUAUGUAAUC	17.1 nM	21.1 nM		
GUCAAGUGAGGAUAUGAUUGUACAACAGACUAGCAUCUGCAUCAGAAGGCACAUGAGGAUCACCCAUGUUUGUC	17.5 nM	17.7 nM		
UUGUUCUGAGGAUAUACAUGAGGAUCACCCAUGUGUUUCUGCUUGGUGUCUUGCGAAUGUAGAAGGCUGUUCUC	37.5 nM	40.2 nM		
CCUGUGUAAGGAUAUGACAAUGGUAUCUUCGGAUACCAUUGUCAGAAGGUACAUGAGGAUCACCCAUGUAACAC	15 nM	30.4 nM		
CUUUUGUGAGGAUAUCUGUAGUAAAAAAAUAAAAUUACUACUGAGAAGGCACAUGAGGAUCACCCAUGUUCCUC	39.6 nM	181 nM		
AGCAAAAUAAGCAAGGAUAUGUAAUUUGGCACAUGAGGAUCACCCAUGUCAAUCCAUUUUUUUGAACAGAAGGUGCAUUUUUUUU			38.2 nM	32.1 nM
UAACCGCAGCAGAAGGGACGUCGGGUGGACUAGUCAGGAUAUGCAUGCCGGCAUAGACAUGAGGAUCACCCAUGUACGAGUGGC			347 nM	87.5 nM
GUUGUGUAUGUAGGAUAUGCGAAGCAAAGCUUCGCAGAAGGACAUGAGGAUCACCCAUGUAUUGCAGCCUGCAAUCAGGCUGCU	41.6 nM	175 nM		
AGUAAGAUGCAGAAGGUGUCAGCGAGAGCUACGACAUGAGGAUCACCCAUGUACUAGGUAGAGUACAAGGAUAUGCAUCUUACA			324 nM	24.6 nM
AGUAAGAUGCAGAAGGUGUUAGCUAGAGCUACGACAUGAGGAUCACCCAUGUACUAAAACCCGUACAAGGAUAUGCAUCUUACA			8.17 nM	6.47 nM
GGUGCGUAUGUGAGGAUAUGCUGGUCCUUGGAUCGGCAGAAGGUACAUGAGGAUCACCCAUGUGGUGUCGUUCC	97.5 nM	289 nM		
GUGAGAAUAGGAGGAUAUAUACAACAUGAGGAUCACCCAUGUACCCGUGUAGUAGAAGGUUUGUUUAUAUAUAAUAUUAUAUUU			20.2 nM	18.7 nM
ACGAUACAUGAGGAUCACCCAUGUUAGGAUAUACGCAUGCAUGCAUGCAUGCAUGCAAGUAGAAGGAACCAUGC	27.5 nM	26.8 nM		
GCUGCAUAGGCAGGAUAUGCAAUAAUUCGAAUAGAAUAUAACGAAUUAACAUGAGGAUCACCCAUGUAGAAGGGCCUGUGCAGU	5.76 nM	5.58 nM		
UGUCGGAGCAGAGGAUAUUACAUGAGGAUCACCCAUGUAUGAACCAAUAGCUGGAAACAGCAAUGUAAGAAGGCUACUCCGACA	5.41 nM	31.4 nM		
CUGUACUGAGGAUAUACAUGAGGAUCACCCAUGUGUUCGAUACUAGUGAGGUCGAUUAGUAGAAGGCAGUACAG	23 nM	242 nM		
UUCAGCGAUCAAGGAUAUCUAUAAACAUGCGGACAUGAGGAUCACCCAUGUUGAUCACCCAUGUGGGAGAAGGUGAACAUGAGG			174 nM	72.9 nM
CUCUUGUGAGGAUAUGUAGGUUACGAGAGCAAAACGAACGGACAGAAGGUACAUGAGGAUCACCCAUGUGGGAU	109 nM	95.4 nM		
GCCCGCCUAGCAGGAUAUACAGGUUGGCGGACAUGAGGAUCACCCAUGUAAGGCUACAUACACUUGUAGAAGGGUUGGGUGUCC			93.4 nM	33.7 nM
CGUACUGAAGUGAGGAUAUUGUCUCGGAUACGAAACAAGAAGGCACAUGAGGAUCACCCAUGUAAACAGUACGA	17.5 nM	14.2 nM		
UUGGCAUCGUAGAAGGGUGACAUGAGGAUCACCCAUGUGAUGAUAUUUCUCGAGAUAUGUUGUCCAUAGGAUAUACGAGCGAAC			80.9 nM	18.4 nM
GCGAAGAACGAGAAGGCCACAACAUGAGGAUCACCCAUGUCGUGGAGUAUUGGAGGAUAUCGUUAGGCGUCUCAUGAGGACAUA	5.92 nM	5.66 nM		
GUGCUCGUGUGAGGAUAUGCUGCCGGGUCGGCUGCAGAAGGUACUAUUAUACAUGAGGAUCACCCAUGUCGCUUUUCUCCGGUG			45.6 nM	44.9 nM
AUCUUUGACUUUACUAGAAUAGGGCAGGAUAUACAUGAGGAUCACCCAUGUUAAGCACGUAAGAGGUAGAAGGGCCCUUGUCAU	16.1 nM	13.6 nM		
GACUGCCGAGGAUAUACAUGAGGAUCACCCAUGUGCUUCAGCAUUUUUUAAUGCAUGGGUAGAAGGCGGUAGUU	35.4 nM	60.7 nM		
AUGCCUUAUGUAGGAUAUGCAUAGCGUUGCUAUGCAGAAGGACAUGAGGAUCACCCAUGUAUGUUAUCAUUACAUAUCUGGCAU	27.6 nM	271 nM		
